Source: the EternaBench riboswitch data

System: MS2 coat protein
Test: apparent Kd, MS2 coat protein; higher = weaker binding; RNA-MaP array; theophylline 2 mM where present
Summary of the method: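 In 100 mM Tris-HCl pH 7.5, 80 mM KCl, 4 mM MgCl2, BSA, DTT, yeast tRNA and Tween-20, SNAP-549-labelled MS2 coat protein was titrated from 0.7 or 1.5 nM, doubling to 3 µM, over designs transcribed by stalled E. coli RNA polymerase on Illumina sequencing-chip clusters. This was done first without ligand, then with ligand held constant. After green signal was normalised to red-channel RNA signal and control-cluster median Fmax, the apparent Kd was taken as the median of filtered per-cluster binding-curve fits.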

[1] = designed as: ON switch for theophylline, no ligand
[2] = ligand present: theophylline, designed as: ON switch for theophylline
[3] = designed as: OFF switch for theophylline, no ligand
[4] = ligand present: theophylline, designed as: OFF switch for theophylline

Sequence | apparent Kd [1] [nM] | apparent Kd [2] [nM] | apparent Kd [3] [nM] | apparent Kd [4] [nM]
GGGCCCGUAAGCAGGCCCACAGCGGGUGAUACCAGCAAUAAAACUUGCCCUUGGCAGCACACAGCUACAUGAGGAUCACCCAUGU | 36.5 | 63.5 |  | 
ACGGAGAUUGCUAAAUGUUGGCGAGCGGAUACCAGCCUAUUAUUGGGCCCUUGGCAGCCGACAUGAGGAUCACCCAUGUAAACAA | 79 | 126 |  | 
UGAUCCUAGACUGAUACCAGUCAUGAGUACAUGAGGAUCACCCAUGUCCAGGGACUCAAUGACCCUUGGCAGCAGAACCUAGUUC | 193 | 147 |  | 
GCUGUAAGUGCAGAUACCAGCAGGUGAUAUUUCUAAUGACAUGAGGAUCACCCAUGUAACUGCCCUUGGCAGCUGCACUUACAGC | 57.6 | 12.9 |  | 
GGGCCCGGGCGCGAGCCCGGGCCCAUUGAUACCAGUGAAUGUGUACGCCCUUGGCAGCGAAUCCUAACAUGAGGAUCACCCAUGU | 43.3 | 53.8 |  | 
AAUAACAUGAGGAUCACCCAUGUAAAAGAUACCAGAUGCAUGAUGAUCCCUUGGCAGCUUAACGCUGAUUGAUUACAAUCAGCGA | 28.6 | 87 |  | 
AUUAAUUGUCGUGAUACCAGACUUACAUGAGGAUCACCCAUGUUACUUAAGAUUUUUGUUGUCCCUUGGCAGCACUUUUUAAUUA |  |  | 24.1 | 18.9
GUUACAUGGCAAGCAUGUAUAUGGAUAGAUACCAGUUGAUAUUAAGACCCUUGGCAGCUGAGUACAUGAGGAUCACCCAUGUAAG |  |  | 42.5 | 90.8
ACAUGAGGAUCACCCAUGUGCCGUCUUGAUACCAGACCCGAAGUAGUCCCUUGGCAGCAACUACGUGACGGUCGCCCAUGUGUAG |  |  | 14.2 | 24
AUUAAUAGUUGUGAUACCAGACUUACAUGAGGAUCACCCAUGUUACUUAAGUGUUUUGAUGUCCCUUGGCAGCACUGUUUAGUUA | 25.5 | 13.4 |  | 
UGAUCCUACAGAGAUACCAGUGCCGCUAGAUAACUAUGCACAUGAGGAUCACCCAUGUAACACCCUUGGCAGCUCAACUAAAGGG | 92.2 | 115 |  | 
AUUCCAUAGGUGCAGUUGUUAAAUGGCGAUACCAGCGUGGAAACACGCCCUUGGCAGCGCCAAAACAUGAGGAUCACCCAUGUUA |  |  | 95.8 | 186
CAGAGCUACCGGGAUACCAGAAUUGGUAUUCCUAUAUUUCUUACAUGAGGAUCACCCAUGUUCCCUUGGCAGCUUGGUAGCUCUG |  |  | 80.9 | 446
AGUGUUAUAACUGAUACCAGACUUUUGCUUAUACAUGAGGAUCACCCAUGUAAAAUGGUUGUCCCUUGGCAGCAGAAAAUACACA | 84 | 20.4 |  | 
UGGUCACUAGGAGAUACCAGCCGACAUGAGGAUCACCCAUGUAACCGGCGUCCUCCCUUAGGCCCUUGGCAGCUCGUAGUUGCUC |  |  | 12.2 | 156
GGUGGCGUGACGGAUACCAGCCACCACCGAUAGACCACAUGAGGAUCACCCAUGUUGGGUGGCCCUUGGCAGCUGUCGUGCGGCG | 230 | 56.7 |  | 
UGUAUGUGAUUUGAUACCAGUUCUGCUGGUAAAACAUGAGGAUCACCCAUGUUACUUUGGGACCCUUGGCAGCAAAUCGCAUACU | 201 | 13.9 |  | 
AAAACACAUGAGGAUCACCCAUGUCGUGAUACCAGUCAACAUGAGGACCCUUGGCAGCAUAAAAUGGGUAACAUGAGGAUCACCC |  |  | 85.1 | 133
AUCGUACCUGAGGAUACCAGCAUGUGAUCAUAACAUGAGGAUCACCCAUGUAAUCAGUGAUGCCCUUGGCAGCUUGGUCGAUACA | 54.2 | 34.9 |  | 
UGUAACAUGAGGAUCACCCAUGUGAGUGAUACCAGACUAGUGUUGGUCCCUUGGCAGCACGCUGGGCGAGUGUGUAGUCUAUGCG | 92.8 | 120 |  | 
AUACCUAAUGUUACAUUUACCUUAUCAGAUACCAGACUUUACGUUGUCCCUUGGCAGCUGUAUCACAUGAGGAUCACCCAUGUUG | 16 | 15.7 |  | 
UUAAGAGGCUAUCCACUUUGAUUUUGUGAUACCAGAAUAAUUUUAUUCCCUUGGCAGCAUGACAUGAGGAUCACCCAUGUGUCUU | 37.4 | 72.4 |  | 
AUUAAUAGUUGUGAUACCAGACGAACAUGAGGAUCACCCAUGUAACUUUUAGGUGUUGUAGUCCCUUGGCAGCACUAUGUAGUUA | 40 | 33.7 |  | 
AAAAUAAAUAAAACGCGUAACAUGAAGGAUACCAGCCAGAAAACUGGCCCUUGGCAGCCUCUACAUGAGGAUCACCCAUGUCGCG | 331 | 29.6 |  | 
UUAUUUAUAAAUGAUACCAGCCGAUUGGCCGCAAAUCCUAACAUGAGGAUCACCCAUGUCGGCCCUUGGCAGCAUUUAUGGGUUU |  |  | 76.7 | 722
AUACCGAGUGAGUCGUGUUUCUUUUCAGAUACCAGACUUUUCGUUGUCCCUUGGCAGCUGUUUUACAUGAGGAUCACCCAUGUUG |  |  | 18.2 | 25.5
AAGGUAUCACAGACAUGGGUGUACUGUGAUACCAGCUAGGAAACUAGCCCUUGGCAGCACAUGAGGAUCACCCAUGUAAGAAUAA |  |  | 47.4 | 141

Sequence | apparent Kd [1] [nM] | apparent Kd [2] [nM] | apparent Kd [3] [nM] | apparent Kd [4] [nM]
GGCACUCUGUAAGAUACCAGACGUCGGUGCUUACAUGAGGAUCACCCAUGUUGCUUUUUAGUCCCUUGGCAGCUUCGGAUAACCA | 121 | 147 |  | 
AAACAUUGCUGCGAUACCAGACAUGAGGAUCACCCAUGUACCAAGAAAACGUACAUAAAUGUCCCUUGGCAGCGCAGCAAUGAAA |  |  | 498 | 1290
UGAUCCUACAGAGAUACCAGUGCCACUGAGUGACCAGACACAUGAGGAUCACCCAUGUAACACCCUUGGCAGCUCAACUAAAGGG | 22.2 | 80.3 |  | 
AUCUUGUACCGUAAUACUUUACGUUGGGAUACCAGCAUGGACCCAUGCCCUUGGCAGCUUUACAUGAGGAUCACCCAUGUUGUAG | 36.6 | 32.5 |  | 
AGAAUAACACAUGAGGAUCACCCAUGUGAUACCAGCUAGGAAACUAGCCCUUGGCAGCACAUAAUCCUCAUGAGCUGCCAUAAUA |  |  | 12.8 | 21.4
AGACAUGAGGAUCACCCAUGUAGUACGGAUACCAGAUCCAGAUGCAUCCCUUGGCAGCUGUGGUACAGCGUUACAUCGCUCGUAG |  |  | 20 | 20.6
UGUAUGUGAUGUGAUACCAGUCCAAUACUGGUAACAUGAGGAUCACCCAUGUAAUGAUGGGACCCUUGGCAGCACAUCGCAUACU | 212 | 111 |  | 
AGACAUGAGGAUCACCCAUGUAGUACGGAUACCAGAUCCAGAUGCGUCCCUUGGCAGCUGUAGUACAGCGUUACGUCGCUCAUAG |  |  | 25.2 | 61
ACAUGAGGAUCACCCAUGUCACGGCACGAUACCAGCUGAUCCGGUGGCCCUUGGCAGCGUGACGUUUGGUCCCGCGGAUCACACG | 75.4 | 38.6 |  | 
UAUAUAUAUAUUGAUACCAGCAGAGAAAACGUAUAUCCUAACAUGAGGAUCACCCAUGUAUGCCCUUGGCAGCGAUAUAUAUAUA |  |  | 24.3 | 31.4
ACAUGAGGAUCACCCAUGUGAAGGCACGAUACCAGCUGAUCCCGUGGCCCUUGGCAGCGUCCGGUUUGGUCCGGCGGAUGAGACG | 24.1 | 24.9 |  | 
GCACGACAUGAGGAUCACCCAUGUGCAGAUACCAGUAAUGUAUGUUACCCUUGGCAGCUGAGUAGGUCUGGAGGGCUAUAGGUAA | 13.3 | 17.1 |  | 
AUAUGAAAGAGUGAUACCAGACUACAUGAGGAUCACCCAUGUGACAUUUAAAUAUCAUUUGUCCCUUGGCAGCACAUUAAGUACA |  |  | 38.8 | 44.9
GUCAGUUCUCAUGAUACCAGACCUGCCUCGGACAUGAGGAUCACCCAUGUACCCAAGCGAGUCCCUUGGCAGCAUGUGGCUUAAA | 19.2 | 10.8 |  | 
AUCGCACCUGGUGAUACCAGCGUUUGCUCGCGACAUGAGGAUCACCCAUGUGGCCAGUGAUGCCCUUGGCAGCAUGGGCGGUGCA | 282 | 90.2 |  | 
AACAUGAGGAUCACCCAUGUAAAAUGGGAUACCAGAGACGAAAGUCUCCCUUGGCAGCCCACUGCCUCCUUUACGAAAGUAGAGG | 31.6 | 18.2 |  | 
GCACUACAUGAGGAUCACCCAUGUGCAGAUACCAGAGGUGUAUGCCUCCCUUGGCAGCUGCGUCGCUCUGGAAACUUAUUGGUUU | 18.4 | 22.7 |  | 
AGCAUGUUAUCAGAUACCAGACAUCUUUUUUUACGUAUUACAUGAGGAUCACCCAUGUUGGUCCCUUGGCAGCUGAAAUAUUUCA | 203 | 31.9 |  | 
CUCUGAGUCCGCAAGGACUCAGAGGCGGAUACCAGCGAGGUCCAUCGCCCUUGGCAGCCGAACAUGAGGAUCACCCAUGUCGGUA | 10.4 | 14.8 |  | 
UAUAUAUAUAUUGAUACCAGCAGAGAAAACGUUUAUCCUAACAUGAGGAUCACCCAUGUAUGCCCUUGGCAGCGAUAUAUAUAUA |  |  | 24.5 | 32.5
AGGAACAUGAGGAUCACCCAUGUAAGCGAUACCAGUGAUAUGUUGCGCCCUUGGCAGCGCAAGUGUGUGUGAAAGAUGUAAGAUU |  |  | 16.5 | 33.4
AAUGGCGUUGGUGAGGCGGUUAAUGGCGAUACCAGCGUGGAAACACGCCCUUGGCAGCGCCAAAACAUGAGGAUCACCCAUGUUA |  |  | 14.7 | 139
UAAAACAUGAGGAUCACCCAUGUAAUUGAUACCAGAGUGAUGAUCCUCCCUUGGCAGCAAAACGCUGAUUGGAAACAAUCAGCGA | 113 | 251 |  | 
AAUAUAAAAUAAAGAAAAUUUAUAUCUGAUACCAGACUCUCAUGGGUCCCUUGGCAGCAGUAACAUGAGGAUCACCCAUGUAUUA | 114 | 16.5 |  | 
UCGUGUAUAUCGGAUACCAGUGAGAACGAUACAUGAGGAUCACCCAUGUGAGUUGAUGUACACCCUUGGCAGCUGUAUAUAUCUA | 25 | 16.3 |  | 
UACAUGAGGAUCACCCAUGUAUGAAUAGAUACCAGAUAAAAUAAGGUCCCUUGGCAGCUAGUGAAUCGAGGGUGGGUAUCAUGAU |  |  | 10.4 | 10.8
